Activity calls are given as the source filed them. No cut-off for these calls is given here.
Key:
[1] = test system: A549; assay: Cytotoxicity against human A549 cells assessed cell viability after 48 hrs by SRB assay; format: functional, cell-based; conditions: for IC50: A549, 48 h
Summary of the method: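 A549 cells were treated for 48 h and net growth was measured by sulforhodamine B colorimetric assay. IC50 is the concentration causing a 50% decrease in net cell growth. Test levels were 40, 60 and 80 µM.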

[2] = test system: A549; assay: Induction of necrosis in human A549 cells at 80 uM after 48 hrs by LDH release assay; format: functional, cell-based
Summary of the method: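 A549 cells were treated at 80 µM, or with 0.1% DMSO or left untreated as control, for 48 h. LDH release into the cells' surroundings served as the necrosis read-out, n = 3, mean ± SE.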

[3] = test system: A549; assay: Cell cycle arrest in human A549 cells assessed as accumulation at S phase at 80 uM after 48 hrs by FACS flow cytometry (reference value: 34.67 %); format: functional
[4] = test system: A549; assay: Cell cycle arrest in human A549 cells assessed as accumulation at G2 phase at 80 uM after 48 hrs by FACS flow cytometry (reference value: 9.39 %); format: functional
[5] = test system: A549; assay: Induction of autophagy in human A549 cells assessed as increase in LC3-2 level at 80 uM after 48 hrs by Western blot analysis relative to beta-actin; format: functional, cell-based
Summary of the method: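 A549 cells were treated at 80 µM for 48 h. LC3-II protein was detected by immunoblot and normalized to β-actin, expressed as percent of control, n = 3.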

[6] = test system: A549; assay: Induction of apoptosis in human A549 cells assessed as chromatin condensation at 80 uM after 48 hrs by Hoechst 33258 staining-based fluorescent microscopy; format: functional, cell-based
Summary of the method: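 A549 cells were exposed to compound at 80 µM for 48 h, then stained with Hoechst 33258. Nuclei were examined by fluorescence microscopy for chromatin condensation and apoptotic bodies, against an untreated control group.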

[7] = test system: A549; assay: Cell cycle arrest in human A549 cells assessed as accumulation at G1 phase at 80 uM after 48 hrs by FACS flow cytometry (reference value: 55.94%); format: functional
[8] = test system: A549; assay: Cytotoxicity against human A549 cells assessed as cell viability at 40 uM after 48 hrs by SRB assay; format: functional, cell-based
Summary of the method: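 A549 cells were treated at 40, 60 or 80 µM, or left untreated (control), for 48 h. Viability was read by sulforhodamine B colorimetric assay against untreated cells, n = 3, mean ± SE.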

| Structure (SMILES) | IC50 [1] [µM] | Activity [2] | Activity [3] [%] | Activity [4] [%] | Activity [5] | Activity [6] | Activity [7] [%] | Activity [1] | Activity [8] |
| --- | --- | --- | --- | --- | --- | --- | --- | --- | --- |
| O=c1[nH]cc(F)c(=O)[nH]1 [FLUOROURACIL] | 4.21 |  |  |  |  |  |  |  |  |
| CCOC(=O)[C@@H](CS)NC(=O)c1cc(-c2ccc(Cl)cc2)nn1Cc1ccccc1 |  | inactive | 32.55 | 7.25 | Active | Active | 60.2 |  |  |
| CCOC(=O)[C@@H](CO)NC(=O)c1cc(-c2ccccc2)nn1Cc1ccccc1 | 56.1 | inactive | 34.44 | 8.08 | Active | Active | 57.48 | Dose-dependent effect |  |
| CCOC(=O)[C@@H](CO)NC(=O)c1cc(-c2ccc(Cl)cc2)nn1Cc1ccc(C(C)(C)C)cc1 | 38.8 | inactive | 19.53 | 0.92 | Active | Active | 79.54 | Dose-dependent effect | Active |
| CCOC(=O)[C@@H](CO)NC(=O)c1cc(-c2ccccc2)nn1Cc1ccc(C(C)(C)C)cc1 | 36.1 | inactive | 21.63 | 6.06 | Active | Active | 72.31 | Dose-dependent effect | Active |
| CCOC(=O)CNC(=O)c1cc(-c2ccc(Cl)cc2)nn1Cc1ccc(C(C)(C)C)cc1 | 63.4 | inactive | 19.91 | 4.04 | Active | Active | 76.06 | Dose-dependent effect |  |
| CCOC(=O)CNC(=O)c1cc(-c2ccc(Cl)cc2)nn1Cc1ccccc1 |  | inactive | 34.04 | 8.57 | Active | Active | 57.39 |  |  |
| CCOC(=O)[C@@H](CO)NC(=O)c1cc(-c2ccc(Cl)cc2)nn1Cc1ccccc1 | 56.8 | inactive | 40.08 | 0.69 | Active | Active | 59.23 | Dose-dependent effect |  |
